Results taken from ChEMBL document CHEMBL3120060, “Synthesis, in vitro anticancer evaluation and in silico studies of novel imidazo[2,1-b]thiazole derivatives bearing pyrazole moieties” (2014).

Assays:
Type in all cases: functional
SK-OV-3 = assay: Cytotoxicity against human SKOV3 cells assessed as cell growth at 10 uM after 48 hrs by SRB assay; conditions: SK-OV-3, 48 h, read-out: Activity
Outline: (§1)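 NCI-60 single-dose screen. Cell lines grown in RPMI 1640 with 5% FBS and 2 mM L-glutamine, plated at 5000–40,000 cells/well according to doubling time, then preincubated 24 h at 37 °C in 5% CO2. Compounds dissolved in DMSO, tested at 10^-5 M for 48 h. Adherent cells fixed with cold TCA (10% final) and stained with 0.4% SRB in 1% acetic acid. Growth expressed as percent of untreated control.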

RXF 393 = assay: Cytotoxicity against human RXF393 cells assessed as cell growth at 10 uM after 48 hrs by SRB assay; conditions: RXF 393, 48 h, read-out: Activity; outline: as §1
HCT-15 = assay: Cytotoxicity against human HCT15 cells assessed as cell growth at 10 uM after 48 hrs by SRB assay; conditions: HCT-15, 48 h, read-out: Activity; outline: as §1
NCI-H522 = assay: Cytotoxicity against human NCI-H522 cells assessed as cell growth at 10 uM after 48 hrs by SRB assay; conditions: NCI-H522, 48 h, read-out: Activity; outline: as §1
CAKI-1 = assay: Cytotoxicity against human CAKI-1 cells assessed as cell growth at 10 uM after 48 hrs by SRB assay; conditions: CAKI-1, 48 h, read-out: Activity; outline: as §1
[1] = Cytotoxicity against human NCI-ADR-RES cells assessed as cell growth at 10 uM after 48 hrs by SRB assay; conditions: read-out: Activity; outline: as §1
MDA-MB-231 = assay: Cytotoxicity against human MDA-MB-231 cells assessed as cell growth at 10 uM after 48 hrs by SRB assay; conditions: MDA-MB-231, 48 h, read-out: Activity; outline: as §1
SF-295 = assay: Cytotoxicity against human SF295 cells assessed as cell growth at 10 uM after 48 hrs by SRB assay; conditions: SF-295, 48 h, read-out: Activity; outline: as §1
KM12 = assay: Cytotoxicity against human KM12 cells assessed as cell growth at 10 uM after 48 hrs by SRB assay; conditions: KM12, 48 h, read-out: Activity; outline: as §1
[2] = Cytotoxicity against human OVCAR5 cells assessed as cell growth at 10 uM after 48 hrs by SRB assay; conditions: OVCAR-5, 48 h, read-out: Activity; outline: as §1
COLO 205 = assay: Cytotoxicity against human COLO205 cells assessed as cell growth at 10 uM after 48 hrs by SRB assay; conditions: COLO 205, 48 h, read-out: Activity; outline: as §1
SK-MEL-5 = assay: Cytotoxicity against human SK-MEL-5 cells assessed as cell growth at 10 uM after 48 hrs by SRB assay; conditions: SK-MEL-5, 48 h, read-out: Activity; outline: as §1
HOP-62 = assay: Cytotoxicity against human HOP62 cells assessed as cell growth at 10 uM after 48 hrs by SRB assay; conditions: HOP-62, 48 h, read-out: Activity; outline: as §1
[3] = Cytotoxicity against human OVCAR4 cells assessed as cell growth at 10 uM after 48 hrs by SRB assay; conditions: OVCAR-4, 48 h, read-out: Activity; outline: as §1
LOX IMVI = assay: Cytotoxicity against human LOXIMVI cells assessed as cell growth at 10 uM after 48 hrs by SRB assay; conditions: read-out: Activity; outline: as §1
IGROV-1 = assay: Cytotoxicity against human IGROV1 cells assessed as cell growth at 10 uM after 48 hrs by SRB assay; conditions: IGROV-1, 48 h, read-out: Activity; outline: as §1
NCI-H460 = assay: Cytotoxicity against human NCI-H460 cells assessed as cell growth at 10 uM after 48 hrs by SRB assay; conditions: NCI-H460, 48 h, read-out: Activity; outline: as §1
[4] = Cytotoxicity against human UO31 cells assessed as cell growth at 10 uM after 48 hrs by SRB assay; conditions: UO-31, 48 h, read-out: Activity
Outline: (§2)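 NCI-60 single-dose screen at 10^-5 M. Adherent lines are grown in RPMI 1640 with 5% FBS and 2 mM L-glutamine, seeded at 5000–40,000 cells/well by doubling time, and preincubated 24 h at 37 °C in 5% CO2. Drug is added from DMSO stock diluted in medium, then 48 h. Cells are fixed in cold TCA (final 10%) for 60 min and stained with 0.4% SRB in 1% acetic acid. Growth is expressed as % of untreated control using time-zero plates.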

A498 = assay: Cytotoxicity against human A498 cells assessed as cell growth at 10 uM after 48 hrs by SRB assay; conditions: A498, 48 h, read-out: Activity; outline: as §1
T47D = assay: Cytotoxicity against human T47D cells assessed as cell growth at 10 uM after 48 hrs by SRB assay; conditions: read-out: Activity; outline: as §2
CCRF-CEM = assay: Cytotoxicity against human CCRF-CEM cells assessed as cell growth at 10 uM after 48 hrs by SRB assay; conditions: read-out: Activity; outline: as §1
MOLT-4 = assay: Cytotoxicity against human MOLT4 cells assessed as cell growth at 10 uM after 48 hrs by SRB assay; conditions: MOLT-4, 48 h, read-out: Activity; outline: as §1
DU-145 = assay: Cytotoxicity against human DU145 cells assessed as cell growth at 10 uM after 48 hrs by SRB assay; conditions: DU-145, 48 h, read-out: Activity; outline: as §1
SNB-75 = assay: Cytotoxicity against human SNB75 cells assessed as cell growth at 10 uM after 48 hrs by SRB assay; conditions: SNB-75, 48 h, read-out: Activity; outline: as §1
786-0 = assay: Cytotoxicity against human 786-0 cells assessed as cell growth at 10 uM after 48 hrs by SRB assay; conditions: 786-0, 48 h, read-out: Activity; outline: as §1
A549 = assay: Cytotoxicity against human A549 cells assessed as cell growth at 10 uM after 48 hrs by SRB assay; conditions: A549, 48 h, read-out: Activity; outline: as §1
MCF7 = assay: Cytotoxicity against human MCF7 cells assessed as cell growth at 10 uM after 48 hrs by SRB assay; conditions: MCF7, 48 h, read-out: Activity; outline: as §1
NCI-H23 = assay: Cytotoxicity against human NCI-H23 cells assessed as cell growth at 10 uM after 48 hrs by SRB assay; conditions: NCI-H23, 48 h, read-out: Activity; outline: as §1
SN12C = assay: Cytotoxicity against human SN12C cells assessed as cell growth at 10 uM after 48 hrs by SRB assay; conditions: read-out: Activity; outline: as §1
SF-539 = assay: Cytotoxicity against human SF539 cells assessed as cell growth at 10 uM after 48 hrs by SRB assay; conditions: SF-539, 48 h, read-out: Activity; outline: as §1
HT-29 = assay: Cytotoxicity against human HT-29 cells assessed as cell growth at 10 uM after 48 hrs by SRB assay; conditions: HT-29, 48 h, read-out: Activity; outline: as §1
HOP-92 = assay: Cytotoxicity against human HOP92 cells assessed as cell growth at 10 uM after 48 hrs by SRB assay; conditions: HOP-92, 48 h, read-out: Activity; outline: as §1
MDA-MB-435 = assay: Cytotoxicity against human MDA-MB-435 cells assessed as cell growth at 10 uM after 48 hrs by SRB assay; conditions: MDA-MB-435, 48 h, read-out: Activity; outline: as §1

| Compound | growth at 10 µM (SK-OV-3) | growth at 10 µM (RXF 393) | growth at 10 µM (HCT-15) | growth at 10 µM (NCI-H522) | growth at 10 µM (CAKI-1) | growth at 10 µM [1] | growth at 10 µM (MDA-MB-231) | growth at 10 µM (SF-295) | growth at 10 µM (KM12) | growth at 10 µM [2] | growth at 10 µM (COLO 205) | growth at 10 µM (SK-MEL-5) | growth at 10 µM (HOP-62) | growth at 10 µM [3] | growth at 10 µM (LOX IMVI) | growth at 10 µM (IGROV-1) | growth at 10 µM (NCI-H460) | growth at 10 µM [4] | growth at 10 µM (A498) | growth at 10 µM (T47D) | other results |
| --- | --- | --- | --- | --- | --- | --- | --- | --- | --- | --- | --- | --- | --- | --- | --- | --- | --- | --- | --- | --- | --- |
| Cc1ccc(-c2csc3nc(-n4nc(C)cc4C)cn23)cc1 | 101% | 105% | 101% | 91.8% | 83.5% | 98.5% | 88.8% | 88.5% | 108% | 113% | 106% | 98.9% | 104% | 97.8% | 92.8% | 107% | 102% | 94.4% | 103% | 98.2% | growth at 10 µM (CCRF-CEM): 96%; growth at 10 µM (MOLT-4): 98.4%; growth at 10 µM (DU-145): 116%; growth at 10 µM (SNB-75): 85.9%; growth at 10 µM (786-0): 105%; growth at 10 µM (A549): 98.6%; growth at 10 µM (MCF7): 89.7%; growth at 10 µM (NCI-H23): 93.3%; growth at 10 µM (SN12C): 98.1%; growth at 10 µM (SF-539): 109%; growth at 10 µM (HT-29): 104%; growth at 10 µM (HOP-92): 78%; growth at 10 µM (MDA-MB-435): 94.6% |
| CC1=NN(c2cn3c(-c4ccccc4)csc3n2)C(=O)C1 | 88.9% | 109% | 96.7% | 89.2% | 79.9% | 92.5% | 89.9% | 69.4% | 102% | 96.7% | 102% | 102% | 95.3% | 98% | 90.8% | 88% | 107% | 59% | 96.6% | 89.4% | growth at 10 µM (CCRF-CEM): 95.9%; growth at 10 µM (MOLT-4): 84.4%; growth at 10 µM (DU-145): 106%; growth at 10 µM (SNB-75): 59.4%; growth at 10 µM (786-0): 96.6%; growth at 10 µM (A549): 101%; growth at 10 µM (MCF7): 89.6%; growth at 10 µM (NCI-H23): 91.6%; growth at 10 µM (SN12C): 96%; growth at 10 µM (SF-539): 89.7%; growth at 10 µM (HT-29): 106%; growth at 10 µM (HOP-92): 66.5%; growth at 10 µM (MDA-MB-435): 92.9% |
| Cc1cc(C)n(-c2cn3c(-c4ccccc4)csc3n2)n1 | 89.9% | 93.4% | 95% | 88.4% | 77.4% | 95.5% | 86.3% | 77.5% | 104% | 95.4% | 106% | 94.2% | 91.4% | 93% | 91.9% | 76.5% | 104% | 59.2% | 111% | 87.2% | growth at 10 µM (CCRF-CEM): 95.4%; growth at 10 µM (MOLT-4): 93.9%; growth at 10 µM (DU-145): 105%; growth at 10 µM (SNB-75): 64.1%; growth at 10 µM (786-0): 98%; growth at 10 µM (A549): 99%; growth at 10 µM (MCF7): 88.7%; growth at 10 µM (NCI-H23): 95.4%; growth at 10 µM (SN12C): 96.5%; growth at 10 µM (SF-539): 94%; growth at 10 µM (HT-29): 97.6%; growth at 10 µM (HOP-92): 86%; growth at 10 µM (MDA-MB-435): 96.9% |
| Cc1cc(C)n(-c2cn3c(-c4ccc(Cl)cc4)csc3n2)n1 | 93.4% | 93.5% | 95.5% | 75.3% | 78.6% | 100% | 86.4% | 82.5% | 99.9% | 109% | 100% | 85.5% | 97.1% | 81.9% | 91.9% | 108% | 101% | 89.6% | 85.7% | 80.7% | growth at 10 µM (CCRF-CEM): 87.8%; growth at 10 µM (MOLT-4): 81.3%; growth at 10 µM (DU-145): 113%; growth at 10 µM (SNB-75): 69.2%; growth at 10 µM (786-0): 102%; growth at 10 µM (A549): 85.8%; growth at 10 µM (MCF7): 85.1%; growth at 10 µM (NCI-H23): 91%; growth at 10 µM (SN12C): 89%; growth at 10 µM (SF-539): 104%; growth at 10 µM (HT-29): 87%; growth at 10 µM (HOP-92): 74.7%; growth at 10 µM (MDA-MB-435): 94.5% |
| CC1=NN(c2cn3c(-c4ccc(Cl)cc4)csc3n2)C(=O)C1 | 100% | 104% | 88.7% | 84.5% | 79.3% | 100% | 96.5% | 85.6% | 105% | 106% | 103% | 92.4% | 97.5% | 77.2% | 96.8% | 99.3% | 103% | 80.9% | 74.1% | 73.7% | growth at 10 µM (CCRF-CEM): 84.4%; growth at 10 µM (MOLT-4): 65.8%; growth at 10 µM (DU-145): 105%; growth at 10 µM (SNB-75): 65.3%; growth at 10 µM (786-0): 94.1%; growth at 10 µM (A549): 79.6%; growth at 10 µM (MCF7): 93.5%; growth at 10 µM (NCI-H23): 92%; growth at 10 µM (SN12C): 90.9%; growth at 10 µM (SF-539): 94.7%; growth at 10 µM (HT-29): 85.7%; growth at 10 µM (HOP-92): 73.6%; growth at 10 µM (MDA-MB-435): 87.4% |
